An excerpt weighted towards active compounds, which were near 1.9% of everything screened.
NTR1 agonist – NTR1 (human) agonism; P30989; AID 493036; 330,000 compounds, 0.17% hits; NTR1-U2OS beta-arrestin-GFP spot imaging, agonist mode; activation, % at 20 µM;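 active means activation at or above 40% of the spot to cytoplasm intensity ratio, with at least 20 cells analyzed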;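 further: 0% = DMSO without peptide and 100% = 100 nM NTR1 peptide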
MC4R ag barr – agonists of human melanocortin 4 receptor (MC4R) beta-arrestin. 360,000 compounds, 0.98% hits. activation, % at 8.9 µM. U2OS MC4R beta-arrestin complementation, luminescence; percent of melanotan II response, DMSO zero;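 active means activation above a per-plate cutoff, the mean activation of sample wells on that plate plus 3 SD, cut at about 8% in these data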
NOD2 RIPK2 PPI – inhibitors of human NOD2-RIPK2 interaction; CHO BLA complementation NOD2-RIPK2, CCF4 ratio; inhibition, % at 4.98 µM; 360,000 compounds, 0.38% hits; in the data active means inhibition above about 21%;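 further: 0% = vehicle only and 100% = reference blocker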
TLR4 MyD88 comp – blocks binding of human TLR4 to MyD88; inhibition, % at 8.4 µM; 200,000 compounds, 0.18% hits; HeLa CL3-4 TLR4/MyD88 BLA complementation, FRET ratio; AID 861; in the data active means inhibition above about 25%;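 further: 0% = vehicle and 100% = reference inhibitor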
TLR9-MyD88 block – TLR9-MyD88 interaction inhibition; Q9NR96+Q99836; CHO BLA complementation TLR9-MyD88, CCF4 FRET ratio; inhibition, % at 4.98 µM; AID 504734; 340,000 compounds, 0.21% hits;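 active means inhibition above the mean over all tested compounds plus 3 SD, cut at about 21% in these data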;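 further: 0% = DMSO only wells and 100% = clavulanate BLA inhibitor control wells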
MC4R antag cAMP – antagonists of human melanocortin 4 receptor (MC4R); inhibition, % at 6.5 µM; 360,000 compounds, 0.48% hits; P32245; AID 540295; MC4R-expressing cells, MTII-stimulated cAMP, LANCE TR-FRET;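 active means inhibition above its plate's cutoff, the mean of tested wells on that plate plus 3 SD, cut at about 29% in these data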;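 further: 0% = Melanotan II alone and 100% = Melanotan II plus saturating MCL0020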
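Test system: U2OS cells stably expressing human melanocortin 4 receptor (MC4R); also added: Melanotan II challenge; compound: 6.5 µM single dose; timing: 30-min compound preincubation, 1-h Melanotan II challenge, 1-h detection, room temperature; signal: Eu-cAMP/anti-cAMP TR-FRET, emission 671 nm; repeats: one well per compound, no replicates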
MC4R barr conf – human MC4R beta-arrestin agonism confirmation. shares compounds with MC4R ag barr. U2OS MC4R beta-arrestin recruitment, luminescence; scaled DMSO 0%, Melanotan II 100%. activation, % at 8.9 µM. 2,400 compounds, 31% hits;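 active means mean activation across replicates above the hit cutoff set in the earlier primary screen, cut at about 8% in these data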
MOR DOR agonist – activates mu-delta opioid heterodimer, MC4R agonist counter-screen; shares compounds with MC4R ag barr; U2OS PathHunter beta-arrestin, beta-gal luminescence; percent of deltorphin B response, DMSO zero; activation, % at 9.2 µM; 2,400 compounds, 5.8% hits; AID 602194;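 active means mean activation across replicates exceeds the hit threshold derived in the earlier primary screen, cut at about 18% in these data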;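 further: 100% = deltorphin B at 0.9 µM final and 0% = DMSO alone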
* = called active by the depositor; . = no result shown.

SMILES | NTR1 agonist | MC4R ag barr | NOD2 RIPK2 PPI | TLR4 MyD88 comp | TLR9-MyD88 block | MC4R antag cAMP | MC4R barr conf | MOR DOR agonist
CC(=NO)c1ccc2c(c1)Cc1cc([N+](=O)[O-])ccc1-2 | . | 0 | -4 | . | -2 | 3 | . | .
CC(C)c1ccc(NC(=O)CCNC(=O)Cn2cnc3ccccc3c2=O)cc1 | -2 | 1 | 8 | . | -9 | 14 | . | .
CCc1ccc(C2CC(c3ccccc3Cl)Nc3nc(N)nn32)cc1 (stereo not drawn) | 10 | 19* | 16 | -4 | -1 | 7 | 14* | 4
Oc1ccccc1-c1nc(NCc2ccccc2)c2ccccc2n1 | 11 | 12* | 5 | . | 6 | 2 | 8 | 5
O=C(O)c1cccc(-c2csc(C(O)c3ccccc3)n2)c1 (stereo not drawn) | . | -1 | -10 | . | . | 10 | . | .
CCCCCCCCNC(=O)c1cccnc1SCC(=O)Nc1ccccc1OC | 9 | 15* | -6 | -8 | 10 | -2 | 8 | 5
CC(=O)Nc1cc(-c2ccc(C(=O)N3CCOCC3)cc2)cn2c(-c3ccccc3)cnc12 | . | 25* | 6 | . | . | 7 | 19* | 1
O=[N+]([O-])c1ccc(S(=O)(=O)N2CCN=C2SCc2ccc(F)cc2)cc1 | 3 | 11* | 1 | . | -6 | 2 | 4 | 8
COC(=O)c1ccc(C2C(Oc3ccccc3)C(=O)N2CCc2ccc(F)cc2)cc1 (stereo not drawn) | 15 | 20* | -10 | -15 | 4 | 11 | 3 | 5
COC(=O)CSc1nnc(-c2ccccc2OC)o1 | 0 | -1 | -1 | -15 | 8 | 5 | . | .
Cc1sc(NC(=O)CSc2nnc(COc3ccc(Cl)cc3)n2C)c(C#N)c1C | 0 | 11* | 2 | 0 | -14 | 4 | 4 | 7
CCCCn1c(=S)[nH]c2ccc(N3CCOCC3)cc2c1=O | 4 | . | . | -6 | . | . | . | .
O=C(Nc1cccc(S(=O)(=O)N2CCOCC2)c1)C1CC1 | 0 | -1 | -2 | . | -9 | 18 | . | .
COc1ccc(N(C(=O)c2snc(C(N)=O)c2N)C(C(=O)NCC2CCCO2)c2ccc3ncccc3c2)cc1OC (stereo not drawn) | 1 | -2 | 3 | . | -3 | 12 | . | .
O=C(CCCOc1ccc(Cl)cc1Cl)Nc1ncccn1 | 1 | -1 | -7 | . | -1 | 5 | . | .
O=[N+]([O-])c1cc(C(F)(F)F)ccc1NCCc1c[nH]c2ccc(O)cc12 | 19 | 15* | 3 | 2 | 3 | 0 | 4 | 5
C=CCNC(=S)N/N=C/c1cn(-c2ccccc2)nc1-c1ccc(OC)cc1 | 8 | 15* | 11 | -11 | -6 | 2 | 5 | 4
COc1ccc(S(=O)(=O)N2CCC[C@H]2C(=O)N2CCC[C@H]2C(=O)N(C)Cc2ccccc2)cc1C | . | . | 3 | . | . | . | . | .
CC(C)Oc1ccc(C(CC(=O)O)c2ccc(F)cc2)cc1 (stereo not drawn) | 1 | -1 | 1 | . | 0 | 4 | . | .
CCOC(=O)C1CCN(Cc2ccc(OC)c(C)c2OC)CC1 | 0 | 0 | -3 | -6 | 2 | -4 | . | .
Cc1ccc(C(=O)OCC(=O)Nc2cc(C(C)(C)C)no2)c(C)c1 | 5 | 9.9* | -6 | . | 8 | 18 | 7 | 10
CC(=O)C1=C(O)C(=O)N(c2ccc(Br)cn2)C1c1cccc([N+](=O)[O-])c1 (stereo not drawn) | 1 | 0 | 0 | . | 6 | 5 | . | .
Cc1cc(C)cc(OCC(=O)Nc2ccccc2C(=O)NCc2ccco2)c1 | 3 | 31* | -7 | 7 | -2 | -1 | 1 | 5
O=C(Nc1ccc(F)cc1)c1sc2cc(C(F)(F)F)cnc2c1-c1cccs1 | 2 | 11* | 11 | 4 | 0 | 1 | 6 | 6
COc1ccccc1CC(NC(C)=O)C(=O)NC1CCN(C(=O)Nc2ccc(F)cc2)CC1 (stereo not drawn) | 5 | -3 | -3 | . | -2 | -1 | . | .
COc1cc(NC(=O)c2cccs2)c(OC)cc1NC(=O)CCC(=O)Nc1ccc(C)cc1 | 4 | 13* | 0 | . | 0 | 12 | 3 | 1

Assay outcomes: PubChem, several laboratories
